According to ChEMBL document CHEMBL3352149, “Promiscuity and selectivity in covalent enzyme inhibition: a systematic study of electrophilic fragments” (J Med Chem, 2014):

Key:
[1] = tested on: Escherichia coli; assay: Inhibition of Escherichia coli MetAP at 25 uM after 20 mins by HPLC analysis
How it was run: (§1)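 Endpoint assay. Enzyme (50 nM) was preincubated with 25 μM compound for 20 min at 37 °C in 50 mM Tris pH 7.5, 100 mM NaCl, 100 μM CoCl2, 0.075% BSA. MGMM substrate (400 μM) was then added for 15 min (human MetAP-1) or 20 min (E. coli MetAP). Reactions were stopped with TFA. GMM product was quantified by RP-HPLC, UV 214 nm. Triplicate.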

[2] = target: Prothrombin (Bos taurus) (UniProt P00735); assay: Inhibition of Bovine thrombin using Boc-Val-Pro-Arg-AMC as substrate compound preincubated at 25 uM for 15 mins by fluorescence assay
How it was run: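 Bovine thrombin (final 10 nM) was preincubated 15 min with 25 μM compound in 50 mM Tris-HCl pH 7.5, 150 mM NaCl, 0.05% Tween 20. The reaction was started with Boc-Val-Pro-Arg-AMC (50 μM final). Fluorescence (ex 355/em 460 nm) was monitored continuously for 10 min; activity taken as slope (RFU/s). Triplicate.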

[3] = tested on: Escherichia coli; assay: Inhibition of wild-type Escherichia coli MurA compound preincubated for 10 mins before substrate addition at 25 uM measured after 15 mins by LC-MS method
[4] = tested on: Escherichia coli; assay: Inhibition of wild-type Escherichia coli MurB compound preincubated for 10 mins before substrate addition at 25 uM measured after 15 mins by LC-MS method
How it was run: (§2)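 E. coli wild-type enzyme (4 nM) was preincubated with 25 μM compound for 10 min at 37 °C. Enzymatically generated nucleotide-sugar substrate (~200 μM) plus ATP (~200 μM), or NADPH 200 μM for MurB, was added for 10 min. Reactions were started with amino-acid cosubstrate (MurC–F) or EP-UNAG (MurB), run 15 min at 37 °C, and quenched with formic acid. Product was measured by negative-ESI LC-MS EIC peak area. MgCl2: MurC 10, MurD/E 2, MurF 5 mM; MurB had 5 mM KCl. All in 50 mM NH4HCO3, 0.07% BSA, 1% DMSO; triplicate.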

[5] = tested on: Escherichia coli; assay: Inhibition of wild-type Escherichia coli MurC compound preincubated for 10 mins before substrate addition at 25 uM measured after 15 mins by LC-MS method; how it was run: as §2
[6] = GSH reactivity of the compound assessed as adducts formation meaured over 3 hrs by RP-HPLC analysis
How it was run: (§3)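 Fresh aqueous glutathione (10 mM solution) was added to 50 mM Tris-maleate buffer, pH 7.5. The reaction was started with compound from 10 mM DMSO stock (final 250 μM). Mixtures were followed by reversed-phase HPLC on an ODS column with a gradient to 100% B; rate constants are given in l·mol⁻¹·s⁻¹.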

[7] = target: Genome polyprotein (West Nile virus) (UniProt P06935); assay: Inhibition of West Nile virus NS2B-NS3 protease at 50 uM
[8] = GSH reactivity of the compound assessed as adducts formation by RP-HPLC analysis; how it was run: as §3
[9] = target: Methionine aminopeptidase 1 (Homo sapiens) (UniProt P53582); assay: Inhibition of human MetAP at 25 uM after 20 mins by HPLC analysis; how it was run: as §1
[10] = target: Genome polyprotein (dengue virus type 2) (UniProt P12823); assay: Inhibition of Dengue virus serotype 2 NS2B-NS3 protease at 50 uM
[11] = tested on: Escherichia coli; assay: Inhibition of wild-type Escherichia coli MurD compound preincubated for 10 mins before substrate addition at 25 uM measured after 15 mins by LC-MS method; how it was run: as §2
[12] = tested on: Escherichia coli; assay: Inhibition of wild-type Escherichia coli MurE compound preincubated for 10 mins before substrate addition at 25 uM measured after 15 mins by LC-MS method; how it was run: as §2
[13] = tested on: Escherichia coli; assay: Inhibition of wild-type Escherichia coli MurF compound preincubated for 10 mins before substrate addition at 25 uM measured after 15 mins by LC-MS method; how it was run: as §2
[14] = tested on: HeLa; assay: Cytotoxicity against human HeLa cells assessed as reduction in cell viability after 24 hrs by CellTiter-Blue assay; assay type: cell-based
How it was run: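 HeLa cells seeded in triplicate at 5×10^3 cells/well and grown 24 h at 37 °C/5% CO2. Compounds at varying concentrations were added as a 2x stock in phenol-red-free DMEM with FBS, penicillin/streptomycin, sodium pyruvate and L-glutamine, then left 24 h. Medium was replaced with CellTiter-Blue medium for 3 h. A570/A610 was read after background subtraction, as % of untreated controls; EC50 derived.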

Sequence of Genome polyprotein (West Nile virus) (P06935 whole entry): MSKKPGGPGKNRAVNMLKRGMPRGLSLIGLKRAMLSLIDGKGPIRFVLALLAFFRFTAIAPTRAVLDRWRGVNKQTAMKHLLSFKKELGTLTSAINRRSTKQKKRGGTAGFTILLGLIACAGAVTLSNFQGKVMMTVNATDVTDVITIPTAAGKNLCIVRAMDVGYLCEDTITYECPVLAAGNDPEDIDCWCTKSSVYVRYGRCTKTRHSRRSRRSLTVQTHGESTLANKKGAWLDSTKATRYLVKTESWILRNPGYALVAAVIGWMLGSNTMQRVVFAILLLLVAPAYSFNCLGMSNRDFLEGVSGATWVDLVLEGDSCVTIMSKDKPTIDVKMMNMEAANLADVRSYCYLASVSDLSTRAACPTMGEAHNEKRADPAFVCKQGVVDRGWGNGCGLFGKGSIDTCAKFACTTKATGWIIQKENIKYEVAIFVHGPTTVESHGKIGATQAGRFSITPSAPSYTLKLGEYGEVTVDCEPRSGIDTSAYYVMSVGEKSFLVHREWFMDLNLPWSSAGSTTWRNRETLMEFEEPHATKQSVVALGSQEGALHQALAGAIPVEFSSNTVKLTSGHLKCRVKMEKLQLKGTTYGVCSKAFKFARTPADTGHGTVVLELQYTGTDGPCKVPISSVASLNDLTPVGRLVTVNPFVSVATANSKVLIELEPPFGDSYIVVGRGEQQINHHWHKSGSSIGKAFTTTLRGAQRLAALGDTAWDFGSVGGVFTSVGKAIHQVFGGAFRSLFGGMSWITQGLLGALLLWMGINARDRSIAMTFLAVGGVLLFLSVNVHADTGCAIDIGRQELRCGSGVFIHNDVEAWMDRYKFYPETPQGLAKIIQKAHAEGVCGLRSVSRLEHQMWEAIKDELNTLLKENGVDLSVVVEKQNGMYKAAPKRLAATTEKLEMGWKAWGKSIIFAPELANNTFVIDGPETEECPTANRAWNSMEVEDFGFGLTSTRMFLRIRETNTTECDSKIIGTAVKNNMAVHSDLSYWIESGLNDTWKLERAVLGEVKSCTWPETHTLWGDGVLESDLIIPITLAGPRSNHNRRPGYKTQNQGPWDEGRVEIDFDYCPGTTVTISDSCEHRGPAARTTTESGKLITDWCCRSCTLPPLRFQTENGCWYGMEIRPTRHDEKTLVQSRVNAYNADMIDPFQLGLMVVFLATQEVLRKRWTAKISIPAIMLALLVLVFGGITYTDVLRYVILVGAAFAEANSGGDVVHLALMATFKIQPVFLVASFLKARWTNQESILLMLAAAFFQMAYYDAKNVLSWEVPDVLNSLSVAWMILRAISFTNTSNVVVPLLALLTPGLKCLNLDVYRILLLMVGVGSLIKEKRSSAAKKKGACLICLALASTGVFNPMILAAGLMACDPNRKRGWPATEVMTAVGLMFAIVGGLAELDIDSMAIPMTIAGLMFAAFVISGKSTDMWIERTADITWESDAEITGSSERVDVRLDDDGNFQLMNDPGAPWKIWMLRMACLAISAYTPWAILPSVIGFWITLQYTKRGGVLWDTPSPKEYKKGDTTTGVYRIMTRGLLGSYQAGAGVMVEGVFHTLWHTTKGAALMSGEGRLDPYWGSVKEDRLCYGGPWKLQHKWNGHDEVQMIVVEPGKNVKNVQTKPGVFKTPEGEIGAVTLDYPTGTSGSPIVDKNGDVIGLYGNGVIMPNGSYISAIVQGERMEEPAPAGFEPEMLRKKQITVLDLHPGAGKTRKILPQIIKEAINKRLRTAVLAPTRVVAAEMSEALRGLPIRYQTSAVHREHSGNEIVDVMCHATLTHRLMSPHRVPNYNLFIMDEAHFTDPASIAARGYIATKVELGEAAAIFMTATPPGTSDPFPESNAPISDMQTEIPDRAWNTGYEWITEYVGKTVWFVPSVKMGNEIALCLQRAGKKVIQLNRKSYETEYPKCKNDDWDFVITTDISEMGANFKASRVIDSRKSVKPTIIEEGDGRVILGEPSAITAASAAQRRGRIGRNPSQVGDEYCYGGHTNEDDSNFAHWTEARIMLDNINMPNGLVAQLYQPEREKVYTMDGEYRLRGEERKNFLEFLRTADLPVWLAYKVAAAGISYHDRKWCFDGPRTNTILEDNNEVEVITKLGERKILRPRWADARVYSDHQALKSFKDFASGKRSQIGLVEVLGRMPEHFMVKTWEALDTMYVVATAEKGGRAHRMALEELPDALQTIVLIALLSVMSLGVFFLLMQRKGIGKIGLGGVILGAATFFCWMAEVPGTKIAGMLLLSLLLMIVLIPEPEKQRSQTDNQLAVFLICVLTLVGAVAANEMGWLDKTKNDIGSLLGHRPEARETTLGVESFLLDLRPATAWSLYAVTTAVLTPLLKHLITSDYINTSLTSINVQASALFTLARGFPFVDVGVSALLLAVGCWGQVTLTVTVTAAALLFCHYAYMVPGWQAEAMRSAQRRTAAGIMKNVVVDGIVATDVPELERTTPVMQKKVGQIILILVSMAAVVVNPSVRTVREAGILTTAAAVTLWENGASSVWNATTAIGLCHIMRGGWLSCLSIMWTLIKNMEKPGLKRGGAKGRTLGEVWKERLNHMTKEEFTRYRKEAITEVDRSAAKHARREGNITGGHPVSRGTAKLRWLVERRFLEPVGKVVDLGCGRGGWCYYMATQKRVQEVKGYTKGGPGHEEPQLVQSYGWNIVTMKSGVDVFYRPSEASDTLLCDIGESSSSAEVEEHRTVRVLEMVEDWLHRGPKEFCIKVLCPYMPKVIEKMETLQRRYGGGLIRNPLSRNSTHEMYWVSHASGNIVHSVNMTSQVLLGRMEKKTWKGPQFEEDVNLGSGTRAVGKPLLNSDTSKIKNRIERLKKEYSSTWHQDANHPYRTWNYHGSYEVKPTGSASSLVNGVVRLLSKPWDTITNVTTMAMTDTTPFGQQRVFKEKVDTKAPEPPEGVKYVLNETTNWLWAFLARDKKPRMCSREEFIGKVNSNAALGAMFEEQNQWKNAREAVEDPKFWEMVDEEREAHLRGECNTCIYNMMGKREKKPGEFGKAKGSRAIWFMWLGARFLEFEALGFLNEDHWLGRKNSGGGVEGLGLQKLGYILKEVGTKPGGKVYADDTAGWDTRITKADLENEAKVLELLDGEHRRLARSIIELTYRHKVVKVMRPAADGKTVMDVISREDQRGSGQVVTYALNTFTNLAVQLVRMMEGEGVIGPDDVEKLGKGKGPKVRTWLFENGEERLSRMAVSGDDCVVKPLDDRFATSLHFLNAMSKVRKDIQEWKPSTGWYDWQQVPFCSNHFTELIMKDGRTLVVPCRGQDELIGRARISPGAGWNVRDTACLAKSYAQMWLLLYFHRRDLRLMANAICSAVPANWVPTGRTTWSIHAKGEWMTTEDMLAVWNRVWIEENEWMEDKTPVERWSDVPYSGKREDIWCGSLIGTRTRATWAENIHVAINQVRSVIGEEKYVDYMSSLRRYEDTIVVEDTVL

C=CC(=O)Nc1ccc(F)cc1
< 15%: inhibition [1] | inhibition [2] | inhibition [3] | inhibition [4] | inhibition [5] | inhibition [7] | inhibition [9] | inhibition [10] | inhibition [11] | inhibition [12] | inhibition [13]
< 5%: Activity [6]
< 0.1 L/mol/s: Activity [8]

C=CCNCCCC
< 15%: inhibition [1] | inhibition [2] | inhibition [3] | inhibition [5] | inhibition [7] | inhibition [9] | inhibition [10] | inhibition [11] | inhibition [12] | inhibition [13]
> 100 µM: EC50 [14]
19%: inhibition [4]
< 0.1 L/mol/s: Activity [8]

CCCCNC(=O)CCl
15%: inhibition [12]
< 0.1 L/mol/s: Activity [8]
> 100 µM: EC50 [14]
< 15%: inhibition [1] | inhibition [2] | inhibition [3] | inhibition [4] | inhibition [5] | inhibition [7] | inhibition [9] | inhibition [10] | inhibition [11] | inhibition [13]

N#CCNC(=O)/C=C/c1ccccc1
> 100 µM: EC50 [14]
< 15%: inhibition [1] | inhibition [2] | inhibition [3] | inhibition [4] | inhibition [5] | inhibition [9] | inhibition [12] | inhibition [13]
18%: inhibition [7]
< 17%: inhibition [11]
17%: inhibition [10]
< 0.1 L/mol/s: Activity [8]

C=CCNc1ccccc1
22%: inhibition [9]
> 100 µM: EC50 [14]
16%: inhibition [3]
< 0.1 L/mol/s: Activity [8]
< 15%: inhibition [1] | inhibition [2] | inhibition [4] | inhibition [5] | inhibition [7] | inhibition [10] | inhibition [11] | inhibition [12] | inhibition [13]

C=CCNc1ccc(F)cc1
< 15%: inhibition [1] | inhibition [2] | inhibition [3] | inhibition [5] | inhibition [7] | inhibition [9] | inhibition [10] | inhibition [11] | inhibition [12] | inhibition [13]
< 0.1 L/mol/s: Activity [8]
17%: inhibition [4]

Cc1ccc(NC(=O)CCl)cc1
< 15%: inhibition [1] | inhibition [2] | inhibition [3] | inhibition [4] | inhibition [5] | inhibition [7] | inhibition [9] | inhibition [10] | inhibition [11] | inhibition [12] | inhibition [13]
< 0.1 L/mol/s: Activity [8]

O=C(CCl)Nc1ccc([N+](=O)[O-])cc1
< 0.1 L/mol/s: Activity [8]
< 15%: inhibition [1] | inhibition [2] | inhibition [3] | inhibition [4] | inhibition [5] | inhibition [7] | inhibition [9] | inhibition [10] | inhibition [11] | inhibition [12] | inhibition [13]

CC(=O)Nc1ccc([N+](=O)[O-])cc1
< 0.1 L/mol/s: Activity [8]
< 15%: inhibition [1] | inhibition [2] | inhibition [3] | inhibition [4] | inhibition [5] | inhibition [7] | inhibition [9] | inhibition [10] | inhibition [11] | inhibition [12] | inhibition [13]

C=CCNC(CCCC)C(=O)OC (configuration not stated)
< 15%: inhibition [1] | inhibition [2] | inhibition [3] | inhibition [4] | inhibition [5] | inhibition [7] | inhibition [9] | inhibition [10] | inhibition [11] | inhibition [12] | inhibition [13]
< 0.1 L/mol/s: Activity [8]

N#CCC(=O)NC1CCCC1
< 0.1 L/mol/s: Activity [8]
< 15%: inhibition [1] | inhibition [2] | inhibition [3] | inhibition [4] | inhibition [5] | inhibition [7] | inhibition [9] | inhibition [10] | inhibition [11] | inhibition [13]
16%: inhibition [12]

CCCCC(NC(=O)CC#N)C(=O)OC (configuration not stated)
18%: inhibition [7]
< 0.1 L/mol/s: Activity [8]
< 15%: inhibition [1] | inhibition [2] | inhibition [3] | inhibition [4] | inhibition [5] | inhibition [9] | inhibition [10] | inhibition [11] | inhibition [12] | inhibition [13]

BrC1=NOC(c2ccccc2)C1 (configuration not stated)
< 17%: inhibition [11]
< 0.1 L/mol/s: Activity [8]
< 15%: inhibition [1] | inhibition [2] | inhibition [3] | inhibition [4] | inhibition [5] | inhibition [7] | inhibition [9] | inhibition [10] | inhibition [12] | inhibition [13]

C=CCNc1ccc([N+](=O)[O-])cc1
20%: inhibition [4]
< 0.1 L/mol/s: Activity [8]
< 15%: inhibition [1] | inhibition [2] | inhibition [3] | inhibition [5] | inhibition [7] | inhibition [9] | inhibition [10] | inhibition [11] | inhibition [12] | inhibition [13]

C=CCNCc1ccccc1
< 15%: inhibition [1] | inhibition [2] | inhibition [3] | inhibition [4] | inhibition [5] | inhibition [7] | inhibition [9] | inhibition [10] | inhibition [11] | inhibition [12] | inhibition [13]
< 0.1 L/mol/s: Activity [8]

N#CCC(=O)Nc1ccc(F)cc1
< 15%: inhibition [1] | inhibition [2] | inhibition [3] | inhibition [4] | inhibition [5] | inhibition [7] | inhibition [9] | inhibition [10] | inhibition [11] | inhibition [12] | inhibition [13]
< 0.1 L/mol/s: Activity [8]

CCCCC(N)C(=O)OC (configuration not stated)
< 22%: inhibition [4]
< 15%: inhibition [1] | inhibition [2] | inhibition [3] | inhibition [5] | inhibition [7] | inhibition [9] | inhibition [10] | inhibition [13]
17%: inhibition [12]
18%: inhibition [11]
< 0.1 L/mol/s: Activity [8]

N#CCC(=O)Nc1ccc([N+](=O)[O-])cc1
< 15%: inhibition [1] | inhibition [2] | inhibition [3] | inhibition [4] | inhibition [5] | inhibition [7] | inhibition [9] | inhibition [10] | inhibition [11] | inhibition [12] | inhibition [13]
< 0.1 L/mol/s: Activity [8]

N#CCNC(=O)c1ccccc1
23%: inhibition [7]
< 0.1 L/mol/s: Activity [8]
< 15%: inhibition [1] | inhibition [2] | inhibition [3] | inhibition [5] | inhibition [9] | inhibition [10] | inhibition [11] | inhibition [12] | inhibition [13]
17%: inhibition [4]
> 100 µM: EC50 [14]

CCCCNC(=O)CC#N
< 15%: inhibition [1] | inhibition [2] | inhibition [3] | inhibition [4] | inhibition [5] | inhibition [7] | inhibition [9] | inhibition [10] | inhibition [11] | inhibition [12] | inhibition [13]
> 100 µM: EC50 [14]
< 0.1 L/mol/s: Activity [8]
